# Measured values as given in ChEMBL document CHEMBL4513216, “Probing the Open Global Health Chemical Diversity Library for Multistage-Active Starting Points for Next-Generation Antimalarials” (ACS Infect Dis, 2020).
# Test: Toxicity liver stage against HepG2, at 10uM
# Type: cell-based
# Design: test concentration 10 uM, cell line HepG2-A16-CD81EGFP
# Conditions: human, HepG2-A16-CD81EGFP cells; read-out: INHIBITION
# How it was run: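 Uninfected HepG2-A16-CD81EGFP cells, 3 × 10^3 per well, 1536-well, plated on prespotted compound at 10 μM final, parasite-free screening media added to match infected plates; puromycin 10 μM positive, DMSO 0.5% negative; run in parallel with 48 h PbLuc assay at 37 °C, 5% CO2; viability by CellTiter-Glo luminescence, normalized to controls.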
row,Compound,cytotoxicity at 10 µM
1,O=C(c1cc(-c2cccs2)nc2ccccc12)N1CCN(CCO)CC1,-53.2%
2,Cc1csc(C(=O)NCCN2CCC(c3cccs3)CC2)c1,2.03%
3,O=C(c1ccco1)N1CC[C@@H]2O[C@@H](COCC3CCOCC3)CC[C@@H]21,1.95%
4,CCn1ncc2c1C(COC)CN(Cc1cnn(C)c1)C2 (centres undefined),1.49%
5,CO[C@H]1CN(Cc2ccccc2F)[C@@H]2CCCO[C@H]12,-0.0925%
6,COc1ccc(C2SCC(=O)Nc3ccsc32)cc1 (centres undefined),10.5%
7,CCOC1(C)C(=O)c2ccccc2N1Nc1ccccc1C(=O)CC (centres undefined),12.9%
8,Cc1c2nnn(CC(=O)N(C)C)c(=O)c2nn1C,-4.26%
9,COc1cc(C(=O)NCC2(N(C)C)CCN(C)CC2)c2ccccc2n1,-0.356%
10,Cc1csc(Nc2cc(C3CN(c4ccncn4)C3)nc(C)n2)n1,11.6%
11,CNc1ncc(CN2CCC(CCc3ccccc3)CC2)cn1,5.19%
12,Cc1nc(C2CN(Cc3scnc3C)CCO2)cc(N(C)C)n1 (centres undefined),-12.3%
13,Cn1cncc1CN1CCCC1c1cncc(Oc2ccc(F)cc2)n1 (centres undefined),-17.3%
14,Cc1noc(C)c1-c1ccnc(C2CCNCC2)c1,-8.41%
15,Cc1cc(C)nc(N2CCCC(c3cccc(-n4ccnc4)n3)C2)n1 (centres undefined),-0.252%
16,Nc1cc(CCC2CN(Cc3ccc4c(c3)OCCO4)CCO2)ccn1 (centres undefined),15.8%
17,Cc1cc(C)c(CN2CCCC23Cc2ccccc2CNC3=O)c(C)c1 (centres undefined),10.8%
18,Cc1cc(C(=O)NCCc2nc3c(s2)CCCC3)n(C)n1,20.5%
19,CN(C)C1(C(=O)NC2CCC(Oc3ccccc3C#N)CC2)CCC1 (centres undefined),9.92%
20,COC(=O)CCN(C)C(=O)c1ccc(-c2cscn2)cc1,-7.29%
21,CC(C)OCc1ccccc1CNC(=O)C(C)(C)C,-8.11%
22,CSCCC(=O)N1CCN(CC(C)O)CC1 (centres undefined),-5.64%

row,Compound,cytotoxicity at 10 µM
1,NC(=O)c1cncc(N2CCN(Cc3ccc(F)cc3Cl)CC2)n1,11.8%
2,CC(NC(=O)NC1CCN(Cc2ccncc2)CC1)c1ccccc1F (centres undefined),-17.8%
3,CCC1CCCN(Cc2nc3ccccc3c(=O)[nH]2)C1 (centres undefined),-46%
4,COc1ccccc1CN(Cc1cccs1)S(=O)(=O)N(C)C(C)C,-46.7%
5,Cc1ccc(CN(CC(=O)NC2CCOCC2)c2ccc(F)cc2)o1,1.55%
6,O=C(CCc1nc(-c2ccsc2)no1)NCC1CCN(C2CC2)C1 (centres undefined),3.23%
7,O=C(Nc1ccccn1)NC1CCN(c2ccccc2OC(F)F)C1 (centres undefined),11.7%
8,O=C(c1ccc(F)cc1Cl)N1CCn2c(nnc2C(F)(F)F)C1,-6.7%
9,CCc1ccc(C2CCCCCN2C(=O)CNC(=O)NC2CC2)o1 (centres undefined),0.0456%
10,CN(c1ccc(CNC(=O)c2ccc(O)nc2)cc1)C1CCCCC1,-0.77%
11,CCc1cnc(CN(C)C(=O)NC2CCN(C)C2=O)s1 (centres undefined),-0.786%
12,Cc1nn(C)c(N(C)C)c1CNCc1cccc(Cl)c1,-8.27%
13,Cc1nn(C)c(C)c1OCC(=O)NCC(O)Cc1ccccc1 (centres undefined),-3.81%
14,CCN(CC)C(=O)N1CCN(C(=O)C2CCCc3[nH]ncc32)CC1 (centres undefined),-2.3%
15,CC(NC(=O)N(C)Cc1cccc(OC(F)F)c1)c1nncn1C (centres undefined),-2.69%
16,Cc1ccc(C(=O)Nc2cc(C(N)=O)ccc2N2CCCCC2)cc1F,2.13%
17,CC(C)NC(=O)CCN1CCC(C(=O)c2cc(F)ccc2F)CC1,-25%
18,COCc1ccccc1CNC(=O)CN1CCC2(CCOC2)C1 (centres undefined),-61%
19,COc1ccc(C(C)Nc2cnn(C)c(=O)c2Cl)cc1OC (centres undefined),18.7%
20,CCC(NC(=O)NCc1cccc(N(C)C)n1)c1nccs1 (centres undefined),23.3%
21,O=C(c1cncc(Br)c1)N1CCCc2ccc(F)cc21,-1.01%
22,O=S(=O)(Cc1ccc(F)cc1)NCc1nnc2n1CCC2,3.82%

row,Compound,cytotoxicity at 10 µM
1,CC(NC(=O)NCCc1cnn(C)c1)c1ccc(Cl)s1 (centres undefined),-2.47%
2,CC(=O)N1CCC(NS(=O)(=O)c2cccnc2)CC1,-2.73%
3,N#Cc1ccc(NC2CCN(c3ncccn3)CC2)cc1C(F)(F)F,27.5%
4,COCCNC(=O)C[C@@H]1COC[C@H]2CN(C(=O)C3CCOCC3)C[C@@H]12,-94.8%
5,COc1cc(N2CCN(CC3CC3)c3nc(C)ccc3C2)ncn1,-101%
6,Cn1cc(C2COC3(CCN(C(=O)c4ccsc4)CC3)C2)cn1 (centres undefined),-67%
7,Cc1cc(C(=O)N2CC[C@@]3(C[C@@H](NS(C)(=O)=O)CCO3)C2)no1,-61.1%
8,CO[C@H]1CCN(Cc2nccs2)C[C@@H]1Cc1ccccc1,-71.9%
9,CCO[C@@H]1CCN(C(=O)c2ccnnc2)[C@@H]1Cc1cnn(C)c1,-62.8%
10,O=C1NC2(CCN(Cc3ccccc3Cl)CC2)CC1c1ccccc1 (centres undefined),-49.2%
11,CN1CCC(N(C)CCC(=O)N2CCC(Oc3ccc(Cl)cc3)CC2)C1 (centres undefined),7.04%
12,Cc1cnc(C)c(N2C[C@H]3OC(=O)N(C4CCCC4)[C@H]3C2)n1,12.5%
13,CCO[C@H]1C[C@@H](O)C12CCN(C1CCN(c3ccccc3C)CC1)CC2,9.9%
14,Cc1cc(NC2CCCN(Cc3ccc(F)cc3)C2)n2nc(C)cc2n1 (centres undefined),0.0152%
15,CC(=O)N[C@@H]1Cc2ccccc2[C@H]1Nc1ccncn1,-43.6%
16,CCc1c(C)nc(N)nc1NCCSCc1[nH]cnc1C,4.5%
17,CCn1nc(CNC(=O)C2CCCN(CC(N)=O)C2)c2ccccc21 (centres undefined),-9.65%
18,CSC(C)CCN1CCC(n2cc(C3CCCCC3)nn2)CC1 (centres undefined),-1.39%
19,CCc1c(C)nc(N)nc1N1CCCC(c2nc(CCOC)no2)C1 (centres undefined),31.5%
20,COc1ccc(C(=O)C2CCCN(Cc3cc(C)n[nH]3)C2)c(OC)c1 (centres undefined),-6.77%
21,CSCCc1c(-c2ccccc2)ncn1CC(C)(C)N1CCOCC1,-47.4%
22,Cc1ccsc1CN(C)Cc1ncccc1C(=O)O,-2.55%

row,Compound,cytotoxicity at 10 µM
1,O=C(c1cnc2c(c1)CCC2)N1CCCC(CO)(CC2CC2)C1 (centres undefined),-42.1%
2,CCCc1cc(C(=O)N(C)Cc2ccc(OC)c3ncccc23)n(C)n1,37.2%
3,O[C@H]1Cc2ccccc2[C@H]1n1ccnc1-c1cc2n(n1)CCNC2,1.58%
4,O=C1N(Cc2ccc(F)c(F)c2)CCCC1(O)CNCC1CCCCC1 (centres undefined),10.5%
5,O=C(NCCN1CCc2ccccc21)c1cc(-c2ccc(O)cc2)n[nH]1,1.91%
6,COc1cccc(CCC2CCCN(C(=O)c3ccc(OC)o3)C2)c1 (centres undefined),9.9%
7,O=C1N(Cc2cccc(F)c2F)CCCC1(O)CNCC1CCCCC1 (centres undefined),-1.29%
8,CNC(=O)c1cn2cc(-c3ccc(F)cc3)n(CC=C(C)C)c(=O)c2n1,-52.2%
9,Cc1cc(C)cc(CN2CCN(Cc3cccc(CCN)c3)CC2=O)c1,-18.3%
10,Cc1nn(C)c(C)c1-c1ccnc(N(C)Cc2nc(C(C)C)no2)n1,20.6%
11,Cc1ccsc1CN(CCN(C)C)C(=O)C1=NNC(=O)CC1,-13.4%
12,CC(C)Cc1cc(C(=O)N2CCC[C@H]2C(=O)N2CCOCC2)on1,6.07%
13,CCc1ccccc1OCCN(C)C(=O)CCN1CCCCO1,-57.1%
14,CCCc1cc(CNC2CCN(c3nc4ccccc4s3)CC2)on1,-4.34%
15,Cc1c(C(=O)N2CCC(N3CCCCC3)CC2)n(C)c2ccc(Cl)cc12,-63.8%
16,COc1cc(CN2CCCC2)ccc1Oc1ccc2c(c1)CC(CN)O2 (centres undefined),-7.79%
17,Cc1ccsc1-c1nnc(C2CCN(Cc3ccc(F)cc3)CC2)o1,4.58%
18,O=C(O)CC(NC(=O)c1ccccc1OC(F)F)c1cccs1 (centres undefined),-10.8%
19,CCc1nc(C(=O)N2CCCC2)nn1-c1ccccc1Cl,-3.17%
20,CCOc1ccc(S(=O)(=O)NCc2cccnc2N(C)C)cc1,34.7%
21,CCc1nc(CN(C)C2CCN(Cc3cnc(C)cn3)C2)no1 (centres undefined),4.23%
22,Cc1nccn1CC1CCCN1CCCc1nc(-c2cccs2)no1 (centres undefined),-1.84%

row,Compound,cytotoxicity at 10 µM
1,CCOc1ccc(N(CC(=O)c2ccccc2)C2=NCCCCC2)cc1,-2.02%
2,Clc1ccc(C2(CNC3=NCCN3)CCCC2)cc1,14.4%
3,O=S(=O)(c1cccs1)N1Cc2nc(CN3CCCC3)oc2C1,-118%
4,CCOC(=O)c1ccccc1NC(=O)CN(C)Cc1ccccc1Cl,-5.65%
5,COCCC(=O)N1CC2(CCN(Cc3ccccc3Cl)CC2)C1,-73.1%
6,COc1cccc(-c2noc(C3CCN(CC4CCCCC4)C3)n2)c1 (centres undefined),-3.44%
7,CNC(=O)COC1COC2(CCN(Cc3cccnc3)CC2)C1 (centres undefined),6.53%
8,CCCN1CCC2(C1)c1ccccc1S(=O)(=O)N2Cc1ccccc1 (centres undefined),16.7%
9,Cc1ccc2c(c1)C1(CCNCC1)CC2NC1CC1 (centres undefined),-117%
10,CN(C)C(=O)CN1CCC2(COCc3cnc(-c4cccnc4)nc32)C1 (centres undefined),-115%
11,Fc1cccc(CNCC2OCCc3cn(CC4CCOCC4)nc32)c1 (centres undefined),-77.1%
12,O=C(Cc1ccccn1)N1CCN2C[C@H](Oc3cncnc3)C[C@H]2C1,-73%
13,Cc1ccc(CN2CC[C@@H]3[C@H]2CCC(=O)N3Cc2ccncc2)s1,-65.6%
14,Cc1cc(CN2CCc3c(CNc4ncccn4)cncc3C2)oc1C,-82.6%
15,Cc1noc(C)c1CN1CCc2ncnc(-c3ccc(F)cc3)c2CC1,-100%
16,Cn1cc(CN2C[C@H]3CCC[C@@]3(COc3ccccn3)C2)cn1,-107%
17,COc1cc(N2C[C@@H]3COC[C@]3(COCc3ccccn3)C2)ncn1,-73.2%
18,Fc1ccc(CN2C[C@@H]3OCCN(CC4CCCO4)[C@@H]3C2)cc1 (some centres undefined),-86.3%
19,COc1cc2c(cc1CNCc1ccnc(-n3cccn3)c1)OC(C)C2 (centres undefined),11.2%
20,O=C(c1ccc(F)c(Cl)c1)N1C[C@H]2CC[C@@H](C1)N(Cc1ccccc1)C2,-8.28%
21,CC1(C)[C@@H]2CC=C(CN3CCCn4nc(C(=O)NCCO)cc4C3)[C@H]1C2,-40.3%
